# Laboratory results: ChEMBL document CHEMBL1275468, “Plasmid-mediated qnrB2 and carbapenemase gene bla(KPC-2) carried on the same plasmid in carbapenem-resistant ciprofloxacin-susceptible Enterobacter cloacae isolates” (2008)
# Key:
# Format in all cases: functional
# Enterobacter cloacae [1] = assay: Antimicrobial activity against Enterobacter cloacae isolate 622 containing PFGE genetic clone A expressing qnrB2 and beta-lactamase KPC-2 and SHV-12 gene by Etest
# Enterobacter cloacae [2] = assay: Antimicrobial activity against Enterobacter cloacae isolate 533 containing PFGE genetic clone A expressing qnrB2 and beta-lactamase KPC-2 and SHV-12 gene by Etest
# Enterobacter cloacae [3] = assay: Antimicrobial activity against Enterobacter cloacae isolate 625 containing PFGE genetic clone A expressing qnrB2 and beta-lactamase KPC-2 and SHV-12 gene by Etest
# Enterobacter cloacae [4] = assay: Antimicrobial activity against Enterobacter cloacae isolate 658 containing PFGE genetic clone B expressing qnrB2 and beta-lactamase KPC-2 and SHV-12 gene by Etest
# Enterobacter cloacae [5] = assay: Antimicrobial activity against Enterobacter cloacae isolate 4469 containing PFGE genetic clone C expressing qnrB2 and beta-lactamase KPC-2 and SHV-12 gene by Etest
# Enterobacter cloacae [6] = assay: Antimicrobial activity against Enterobacter cloacae isolate 293 containing PFGE genetic clone A expressing qnrB2 and beta-lactamase KPC-2 and SHV-12 gene by Etest
# Enterobacter cloacae [7] = assay: Antimicrobial activity against Enterobacter cloacae isolate 1 containing PFGE genetic clone A expressing qnrB2 and beta-lactamase KPC-2 and SHV-12 gene by Etest
# Escherichia coli [8] = assay: Antimicrobial activity against Escherichia coli T-781 harboring expressing qnrB2 and beta-lactamase KPC-2 and SHV-12 gene by Etest
# How it was run: (§1)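 MIC read by Etest. Strains are E. coli GeneHogs (recA1) transformants. Plasmid DNA from clinical E. cloacae isolates was introduced by electroporation. Transformants were selected on LB agar with 100 μg/ml ampicillin, then PCR-screened for blaKPC, blaSHV and qnr genes.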
# Enterobacter cloacae [9] = assay: Antimicrobial activity against Enterobacter cloacae isolate 837 containing PFGE genetic clone B expressing qnrB2 and beta-lactamase KPC-2 and SHV-12 gene by Etest
# Enterobacter cloacae [10] = assay: Antimicrobial activity against Enterobacter cloacae isolate 140 containing PFGE genetic clone A expressing beta-lactamase KPC-2 and SHV-12 gene by Etest
# Enterobacter cloacae [11] = assay: Antimicrobial activity against Enterobacter cloacae isolate 781 containing PFGE genetic clone B expressing qnrB2 and beta-lactamase KPC-2 and SHV-12 gene by Etest
# Enterobacter cloacae [12] = assay: Antimicrobial activity against Enterobacter cloacae isolate 151 containing PFGE genetic clone A expressing qnrB2 and beta-lactamase KPC-2 gene by Etest
# Escherichia coli [13] = assay: Antimicrobial activity against Escherichia coli T-625 harboring expressing qnrB2 and beta-lactamase KPC-2 and SHV-12 gene by Etest; how it was run: as §1
# Escherichia coli [14] = assay: Antimicrobial activity against Escherichia coli T-622 harboring expressing qnrB2 and beta-lactamase KPC-2 and SHV-12 gene by Etest; how it was run: as §1
# Enterobacter cloacae [15] = assay: Antimicrobial activity against Enterobacter cloacae isolate 18 containing PFGE genetic clone A expressing qnrB2 and beta-lactamase KPC-2 and SHV-12 gene by Etest
# Enterobacter cloacae [16] = assay: Antimicrobial activity against Enterobacter cloacae isolate 649 containing PFGE genetic clone B expressing qnrB2 and beta-lactamase KPC-2 and SHV-12 gene by Etest
# Escherichia coli [17] = assay: Antimicrobial activity against Escherichia coli GeneHogs by Etest
# How it was run: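 MIC read by Etest on the plasmid-free electroporation recipient, E. coli GeneHogs (recA1 mutant).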
# Enterobacter cloacae [18] = assay: Antimicrobial activity against Enterobacter cloacae isolate 185 containing PFGE genetic clone A expressing qnrB2 aac(6')-Ib-cr and beta-lactamase KPC-2 and SHV-12 gene by Etest
# Enterobacter cloacae [19] = assay: Antimicrobial activity against Enterobacter cloacae isolate 656 containing PFGE genetic clone A expressing beta-lactamase KPC-2 and SHV-12 gene by Etest
molecule,measurement,setting,value
C[C@@H](O)[C@H]1C(=O)N2C(C(=O)O)=C(S[C@@H]3CN[C@H](C(=O)N(C)C)C3)[C@H](C)[C@H]12 [MEROPENEM],MIC,Enterobacter cloacae [1],8 µg/mL
same,MIC,Enterobacter cloacae [2],2 µg/mL
same,MIC,Enterobacter cloacae [3],6 µg/mL
same,MIC,Enterobacter cloacae [4],24 µg/mL
same,MIC,Enterobacter cloacae [5],8 µg/mL
same,MIC,Enterobacter cloacae [6],8 µg/mL
same,MIC,Enterobacter cloacae [7],2 µg/mL
same,MIC,Escherichia coli [8],2 µg/mL
same,MIC,Enterobacter cloacae [9],6 µg/mL
same,MIC,Enterobacter cloacae [10],4 µg/mL
same,MIC,Enterobacter cloacae [11],> 32 µg/mL
same,MIC,Enterobacter cloacae [12],> 32 µg/mL
same,MIC,Escherichia coli [13],3 µg/mL
same,MIC,Escherichia coli [14],3 µg/mL
same,MIC,Enterobacter cloacae [15],> 32 µg/mL
same,MIC,Enterobacter cloacae [16],4 µg/mL
same,MIC,Escherichia coli [17],0.016 µg/mL
same,MIC,Enterobacter cloacae [18],24 µg/mL
same,MIC,Enterobacter cloacae [19],6 µg/mL
CC(C)(O/N=C(\C(=O)N[C@@H]1C(=O)N2C(C(=O)[O-])=C(C[n+]3ccccc3)CS[C@H]12)c1csc(N)n1)C(=O)O [CEFTAZIDIME],MIC,Enterobacter cloacae [1],≥ 64 µg/mL
same,MIC,Enterobacter cloacae [2],≥ 64 µg/mL
same,MIC,Enterobacter cloacae [3],≥ 64 µg/mL
same,MIC,Enterobacter cloacae [4],≥ 64 µg/mL
same,MIC,Enterobacter cloacae [5],≥ 64 µg/mL
same,MIC,Enterobacter cloacae [6],≥ 64 µg/mL
same,MIC,Enterobacter cloacae [7],≥ 64 µg/mL
same,MIC,Escherichia coli [8],32 µg/mL
same,MIC,Enterobacter cloacae [9],≥ 64 µg/mL
same,MIC,Enterobacter cloacae [10],≥ 64 µg/mL
same,MIC,Enterobacter cloacae [11],≥ 64 µg/mL
same,MIC,Enterobacter cloacae [12],16 µg/mL
same,MIC,Escherichia coli [13],32 µg/mL
same,MIC,Escherichia coli [14],32 µg/mL
same,MIC,Enterobacter cloacae [15],≥ 64 µg/mL
same,MIC,Enterobacter cloacae [16],≥ 64 µg/mL
same,MIC,Escherichia coli [17],≤ 1 µg/mL
same,MIC,Enterobacter cloacae [18],≥ 64 µg/mL
same,MIC,Enterobacter cloacae [19],≥ 64 µg/mL
C[C@H]1[C@H](NC(=O)/C(=N\OC(C)(C)C(=O)O)c2csc(N)n2)C(=O)N1S(=O)(=O)O [AZTREONAM],MIC,Escherichia coli [8],32 µg/mL
same,MIC,Escherichia coli [13],≥ 64 µg/mL
same,MIC,Escherichia coli [14],≥ 64 µg/mL
same,MIC,Escherichia coli [17],≤ 1 µg/mL
C[C@@H](O)[C@H]1C(=O)N2C(C(=O)O)=C(S[C@@H]3CN[C@H](C(=O)Nc4cccc(C(=O)O)c4)C3)[C@H](C)[C@H]12,MIC,Enterobacter cloacae [1],32 µg/mL
same,MIC,Enterobacter cloacae [2],24 µg/mL
same,MIC,Enterobacter cloacae [3],24 µg/mL
same,MIC,Enterobacter cloacae [4],12 µg/mL
same,MIC,Enterobacter cloacae [5],> 32 µg/mL
same,MIC,Enterobacter cloacae [6],> 32 µg/mL
same,MIC,Enterobacter cloacae [7],32 µg/mL
same,MIC,Escherichia coli [8],12 µg/mL
same,MIC,Enterobacter cloacae [9],8 µg/mL
same,MIC,Enterobacter cloacae [10],> 32 µg/mL
same,MIC,Enterobacter cloacae [11],> 32 µg/mL
same,MIC,Enterobacter cloacae [12],> 32 µg/mL
same,MIC,Escherichia coli [13],8 µg/mL
same,MIC,Escherichia coli [14],8 µg/mL
same,MIC,Enterobacter cloacae [15],4 µg/mL
same,MIC,Enterobacter cloacae [16],16 µg/mL
same,MIC,Escherichia coli [17],0.012 µg/mL
same,MIC,Enterobacter cloacae [18],4 µg/mL
same,MIC,Enterobacter cloacae [19],16 µg/mL
GENTAMICIN,MIC,Enterobacter cloacae [1],> 16 µg/mL
same,MIC,Enterobacter cloacae [2],> 16 µg/mL
same,MIC,Enterobacter cloacae [3],> 16 µg/mL
same,MIC,Enterobacter cloacae [4],> 16 µg/mL
same,MIC,Enterobacter cloacae [5],> 16 µg/mL
same,MIC,Enterobacter cloacae [6],> 16 µg/mL
same,MIC,Enterobacter cloacae [7],> 16 µg/mL
same,MIC,Escherichia coli [8],> 16 µg/mL
same,MIC,Enterobacter cloacae [9],> 16 µg/mL
same,MIC,Enterobacter cloacae [10],> 16 µg/mL
same,MIC,Enterobacter cloacae [11],> 16 µg/mL
same,MIC,Enterobacter cloacae [12],> 16 µg/mL
same,MIC,Escherichia coli [13],> 16 µg/mL
same,MIC,Escherichia coli [14],> 16 µg/mL
same,MIC,Enterobacter cloacae [15],> 16 µg/mL
same,MIC,Enterobacter cloacae [16],> 16 µg/mL
same,MIC,Escherichia coli [17],< 1 µg/mL
same,MIC,Enterobacter cloacae [18],> 16 µg/mL
same,MIC,Enterobacter cloacae [19],> 16 µg/mL
CCn1cc(C(=O)O)c(=O)c2ccc(C)nc21 [NALIDIXIC ACID],MIC,Enterobacter cloacae [1],16 µg/mL
same,MIC,Enterobacter cloacae [2],16 µg/mL
same,MIC,Enterobacter cloacae [3],16 µg/mL
same,MIC,Enterobacter cloacae [4],16 µg/mL
same,MIC,Enterobacter cloacae [5],16 µg/mL
same,MIC,Enterobacter cloacae [6],16 µg/mL
same,MIC,Enterobacter cloacae [7],16 µg/mL
same,MIC,Escherichia coli [8],2 µg/mL
same,MIC,Enterobacter cloacae [9],16 µg/mL
same,MIC,Enterobacter cloacae [10],4 µg/mL
same,MIC,Enterobacter cloacae [11],16 µg/mL
same,MIC,Enterobacter cloacae [12],16 µg/mL
same,MIC,Escherichia coli [13],4 µg/mL
same,MIC,Escherichia coli [14],2 µg/mL
same,MIC,Enterobacter cloacae [15],16 µg/mL
same,MIC,Enterobacter cloacae [16],16 µg/mL
same,MIC,Escherichia coli [17],2 µg/mL
same,MIC,Enterobacter cloacae [18],16 µg/mL
same,MIC,Enterobacter cloacae [19],16 µg/mL
C[C@H]1COc2c(N3CCN(C)CC3)c(F)cc3c(=O)c(C(=O)O)cn1c23.C[C@H]1COc2c(N3CCN(C)CC3)c(F)cc3c(=O)c(C(=O)O)cn1c23.O [LEVOFLOXACIN],MIC,Enterobacter cloacae [1],0.5 µg/mL
same,MIC,Enterobacter cloacae [2],0.38 µg/mL
same,MIC,Enterobacter cloacae [3],0.5 µg/mL
same,MIC,Enterobacter cloacae [4],1 µg/mL
same,MIC,Enterobacter cloacae [5],0.5 µg/mL
same,MIC,Enterobacter cloacae [6],0.75 µg/mL
same,MIC,Enterobacter cloacae [7],0.38 µg/mL
same,MIC,Escherichia coli [8],0.047 µg/mL
same,MIC,Enterobacter cloacae [9],0.75 µg/mL
same,MIC,Enterobacter cloacae [10],0.094 µg/mL
same,MIC,Enterobacter cloacae [11],0.5 µg/mL
same,MIC,Enterobacter cloacae [12],0.5 µg/mL
same,MIC,Escherichia coli [13],0.094 µg/mL
same,MIC,Escherichia coli [14],0.023 µg/mL
same,MIC,Enterobacter cloacae [15],0.5 µg/mL
same,MIC,Enterobacter cloacae [16],0.75 µg/mL
same,MIC,Enterobacter cloacae [18],0.5 µg/mL
same,MIC,Enterobacter cloacae [19],0.5 µg/mL
NCC[C@H](O)C(=O)N[C@@H]1C[C@H](N)[C@@H](O[C@H]2O[C@H](CN)[C@@H](O)[C@H](O)[C@H]2O)[C@H](O)[C@H]1O[C@H]1O[C@H](CO)[C@@H](O)[C@H](N)[C@H]1O [AMIKACIN],MIC,Enterobacter cloacae [1],≤ 2 µg/mL
same,MIC,Enterobacter cloacae [2],≤ 2 µg/mL
same,MIC,Enterobacter cloacae [3],≤ 2 µg/mL
same,MIC,Enterobacter cloacae [4],≤ 2 µg/mL
same,MIC,Enterobacter cloacae [5],≤ 2 µg/mL
same,MIC,Enterobacter cloacae [6],16 µg/mL
same,MIC,Enterobacter cloacae [7],≤ 2 µg/mL
same,MIC,Escherichia coli [8],≤ 2 µg/mL
same,MIC,Enterobacter cloacae [9],32 µg/mL
same,MIC,Enterobacter cloacae [10],≤ 2 µg/mL
same,MIC,Enterobacter cloacae [11],≤ 2 µg/mL
same,MIC,Enterobacter cloacae [12],≤ 2 µg/mL
same,MIC,Escherichia coli [13],≤ 2 µg/mL
same,MIC,Escherichia coli [14],≤ 2 µg/mL
same,MIC,Enterobacter cloacae [15],≤ 2 µg/mL
same,MIC,Enterobacter cloacae [16],≤ 2 µg/mL
same,MIC,Escherichia coli [17],≤ 2 µg/mL
same,MIC,Enterobacter cloacae [18],≤ 2 µg/mL
same,MIC,Enterobacter cloacae [19],≤ 2 µg/mL
C[C@@H](O)[C@H]1C(=O)N2C(C(=O)O)=C(SCCNC=N)C[C@H]12 [IMIPENEM ANHYDROUS],MIC,Enterobacter cloacae [1],24 µg/mL
same,MIC,Enterobacter cloacae [2],4 µg/mL
same,MIC,Enterobacter cloacae [3],16 µg/mL
same,MIC,Enterobacter cloacae [4],> 32 µg/mL
same,MIC,Enterobacter cloacae [5],24 µg/mL
same,MIC,Enterobacter cloacae [6],> 32 µg/mL
same,MIC,Enterobacter cloacae [7],16 µg/mL
same,MIC,Escherichia coli [8],3 µg/mL
same,MIC,Enterobacter cloacae [9],6 µg/mL
same,MIC,Enterobacter cloacae [10],> 32 µg/mL
same,MIC,Enterobacter cloacae [11],> 32 µg/mL
same,MIC,Enterobacter cloacae [12],12 µg/mL
same,MIC,Escherichia coli [13],8 µg/mL
same,MIC,Escherichia coli [14],4 µg/mL
same,MIC,Enterobacter cloacae [15],8 µg/mL
same,MIC,Enterobacter cloacae [16],32 µg/mL
same,MIC,Escherichia coli [17],0.125 µg/mL
same,MIC,Enterobacter cloacae [18],8 µg/mL
same,MIC,Enterobacter cloacae [19],32 µg/mL
